# Experimental data reported in the EternaBench riboswitch data.
# Tested on: MS2 coat protein
# Test: apparent Kd, MS2 coat protein; higher = weaker binding; RNA-MaP array; FMN 200 µM where present
# Procedure, shortened: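 The titrant was SNAP-549-labelled MS2 coat protein, run from 0.7 or 1.5 nM in doubling steps to 3 µM. It was applied to designs transcribed by stalled E. coli RNA polymerase on Illumina sequencing-chip clusters, without ligand first and then with constant ligand, in 100 mM Tris-HCl pH 7.5, 80 mM KCl, 4 mM MgCl2, BSA, DTT, yeast tRNA and Tween-20. The apparent Kd is the median of filtered per-cluster binding-curve fits, with green signal normalised to red-channel RNA signal and control-cluster median Fmax.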
# [1] = designed as: OFF switch for flavin mononucleotide, no ligand
# [2] = ligand present: flavin mononucleotide, designed as: OFF switch for flavin mononucleotide
# [3] = designed as: ON switch for flavin mononucleotide, no ligand
# [4] = ligand present: flavin mononucleotide, designed as: ON switch for flavin mononucleotide
Sequence,apparent Kd [1],apparent Kd [2],apparent Kd [3],apparent Kd [4]
AGCUAGUCAGGAUAUACGAACAUGUCAUUAGACGUGAAGGGACAUGAGGAUCACCCAUGUAGAAGGGACUAGCA,40 nM,134 nM,–,–
AGCUCCGCUCGAGGAUAUAGCUGCAUGUAGUGUCCUGAGGCACAUGAGGAUCACCCAUGUGUAGGCUAGAAGGCGACGGACAUU,43.3 nM,152 nM,–,–
AGCUGGUGACAGCAAGAAAGUUCACAUGAGGAUCACCCAUGUAGAAGGCUGUACGGUUACCGUACAGAGGAUAUACAUAGAAAG,19.9 nM,31.5 nM,–,–
AGCUGUGGCCGAGGAUAUCUAGCUUCAAUAACCGAAAUAUAAUCGGACAUGAGGAUCACCCAUGUAGAGAAGGCGGUCUCAGCA,29.6 nM,29.6 nM,–,–
AGCUGUGGCCGAGGAUAUCUAUCCAAUAAAACCGAAAUAUAAUCGGACAUGAGGAUCACCCAUGUAGAGAAGGCGGUCUCAGCA,22.4 nM,30.5 nM,–,–
AGCUGUGGCCGAGGAUAUCUGAAACUCAAAACCGAAAUAUAAUCGGACAUGAGGAUCACCCAUGUAGAGAAGGCGGUCUCAGCA,165 nM,307 nM,–,–
AGCUUCGGUGUCAGGAUAUGGGAAAGGGAACUUACCCAGAAGGGACAUGAGGAUCACCCAUGUGGCUUGACAUG,45.3 nM,109 nM,–,–
AGGAAGUAAAGAGACAUGAGGAUCACCCAUGUGACUGCAUCACAGGAUAUGUCGAGCGAAGCACAACAGAAGGGUGAUCAGGGC,–,–,65.2 nM,120 nM
AGGAAGUGAGGAUAUGCAGUGGCCUGUAGACGCAAGCACUUGUAGAAGGCACAUGAGGAUCACCCAUGUUUAAA,35.8 nM,34.2 nM,–,–
AGGAAGUUAGGAUAUGCUGCUCGUCACUUGCGUGAUGAGUAGCAGAAGGAACAUGAGGAUCACCCAUGUAAAAA,27.7 nM,22.2 nM,–,–
AGGAUGCGUGCAGGAUAUCGAGUCGGGAUGGCUCGCGUGGUGUGCCACAUGAGGAUCACCCAUGUCGAGAAGGGCAGGCGGCGC,535 nM,256 nM,–,–
AGGAUUAAAGGGAAUAACAUGAGGAUCACCCAUGUAUGGGAGAGAAGGCAUAUCGGAGGACGAUAUGAGGAUAUUUAAAAUUUA,–,–,121 nM,38.3 nM
AGGCCGGGAGGAUAUCCAAUAUAUGACAUGAGGAUCACCCAUGUUUCCACUCGUACCUCCGGAGAAGGCCCGGCGA,21.1 nM,19.9 nM,–,–
AGGGUAGUAGGAUAUACAUGAGGAUCACCCAUGUUUCCUUUACGUGACUGGUCCUAGUGUAGAAGGGCUAGCAC,15.8 nM,14.8 nM,–,–
AGGGUGGGCUCAGGAUAUCAGGAAGGGAUGUGGACAUGAGGAUCACCCAUGUACCAGUGUUGUUAUGAGAAGGGAGAUAUUGUA,–,–,16.7 nM,13.5 nM
AGGUAAGACUUAAUUGUGCUGGUGAGAAGGCAAAUGGUUGUGAUUAACAUGAGGAUCACCCAUGUUGAGGAUAUCAUCGGUAUC,–,62.9 nM,–,–
AGGUAAGAGUUAAUUGUGACGGUGAGAAGGCAAUAGGUUGUGAUUAACAUGAGGAUCACCCAUGUUGAGGAUAUCACCACCUAC,14.3 nM,80.8 nM,–,–
AGGUCAACCACAGGAUAUGGCUAGCAUAGCUAGCCAGAAGGGUGGUCAUAUCCAUGUAAAUACAUGAGGAUCACCCAUGUAUCC,–,–,209 nM,79.8 nM
AGGUUGUGAGGAUAUUAGUUAUAUGAAUGGAGGAGUAUGGCUGAGAAGGCACAUGAGGAUCACCCAUGUAGAUC,120 nM,420 nM,–,–
AGUAACAGAGGAUAUACUGUUUUAUGUGUUUGUUGUUUUAAACAUGAGGAUCACCCAUGUAGAAGGCUGAAUAA,20.1 nM,21.2 nM,–,–
AGUAAGAUGCAGAAGGUGUCAGCGAGAGCUGCGACAUGAGGAUCACCCAUGUACCAGUGAGGGUACAAGGAUAUGCAUCUUACA,–,–,243 nM,19.3 nM

Sequence,apparent Kd [1],apparent Kd [2],apparent Kd [3],apparent Kd [4]
AGUACUACAGGAUAUACAUGAGUGAUACUCAUAUCCCUACUACAUGAGGAUCACCCAUGUAGAAGGGUAGUACA,11.7 nM,10.1 nM,–,–
AGUAGAUCAGGAUAUACGUGAAAGGUCAAAGUGUCCAAUCUACAUGAGGAUCACCCAUGUAGAAGGGAUCUACA,15.2 nM,14.6 nM,–,–
AGUCAGAGCAGAGGAUAUAUACAUGAGGAUCACCCAUGUGACUGACUACGCUAGAAAUAGCGUGUAUAGAAGGCUGCUCUGACA,40.2 nM,96.4 nM,–,–
AGUCGGAGCAGAGGAUAUACAUGAGGAUCACCCAUGUAAUAAGAUCAAGCCUGGAAACAGGCAAUGUAGAAGGCUGCUCCGACA,34.2 nM,338 nM,–,–
AGUCGGAGCAGAGGAUAUAUACAUGAGGAUCACCCAUGUAAAGAUCAAAGCUGGAAACAGCAAGUAUAGAAGGCUGCUCCGACA,90.5 nM,271 nM,–,–
AGUCGGCGAGGAUAUACAUGAGGAUCACCCAUGUAUGAUCCUAGACCUGUAGGUCCAUGUAGAAGGCGCUGACA,63.6 nM,29.1 nM,–,–
AGUCGGCGAGGAUAUACAUGAGGAUCACCCAUGUGUGAUCCUAGACCUGUAGGUCCAUGUAGAAGGCGCUGACA,19.6 nM,23.6 nM,–,–
AGUGCCCGAGCAGGAUAUCAAUGGUGGUCUGUACGCUGUAAAUUCAACAUGAGGAUCACCCAUGUUGAGAAGGGUUACGGCGCA,8.86 nM,23.9 nM,–,–
AGUGCUAUGUAGAAGGCAGAUCUGAUUCAGAUCUGAGGAUAUACAUGAGGAUCACCCAUGUUAUGCACCAGCACGAGAGUGCAA,8.2 nM,17.5 nM,–,–
AGUGGGUGUGAUAAAUAGUGGAAGUAGGAUAUGGGCUUACAUGAGGAUCACCCAUGUAUACAGCGCCAGAAGGACUGGACUGUA,–,–,75.3 nM,34.6 nM
AGUGUCAUCGAGAAGGCCUCAACAUGAGGAUCACCCAUGUUGUAAUAUGGGAGGAUAUCGAUGAUACAGCUACGUUUCGUAGCA,–,–,20.7 nM,5.79 nM
AGUGUUUCGUUGUGACCCAUUCACAUGAGGAUCACCCAUGUAGAGGAUAUAGGUCACCACGGUUCCUAGAAGGCUGCAGGUGUG,5.71 nM,7.3 nM,–,–
AGUUAAUAUCGAGGAUAUCUCAUGGAUACAUGAGGAUCACCCAUGUGAAUGGGAGAAGGCGAUAUUAACAGCAUGUUACAUGCA,–,–,32 nM,7.05 nM
AGUUACAAACACAACAUGAGGAUCACCCAUGUACUCUCAUGUAAGGAUAUACAUUCGUAUAGAAAGUAGAAGGUACUAAUUAUG,–,–,515 nM,340 nM
AGUUACAUGAGGAUCACCCAUGUGUAUAGGGCAACCUAUAGACAGGAUAUCCGGCAUGCGGCCUAGGAGAAGGGUCAAAGAAGA,–,–,91.5 nM,429 nM
AGUUAUUCAGGAUAUGGUGUGUUAUACAUGAGGAUCACCCAUGUAGAUCCUGGUUAGGCCUCAGAAGGGAAUGUUC,182 nM,183 nM,–,–
AGUUUCUCCGCAGGAUAUGUGCUCUUUAUCACAUGAGGAUCACCCAUGUCAGCCUACACGGCGAGACAGAAGGGUGGUGAUGCC,–,–,88.6 nM,81.2 nM
AUAAAACAUGAGGAUCACCCAUGUAGAAAUAUGGGAGGAUAUACAAAGACGAAAGUCAAAGUAGAAGGCCUAAAAG,–,–,127 nM,33.5 nM
AUAAACCUAGGAUAUACAUGAGGAUCACCCAUGUAAGGGCAAUGCCCAUGCUCCUCAUGUAGAAGGAGGAGCAG,21.8 nM,25.5 nM,–,–
AUAAAUCAUGUAGGAUAUGCGUGGCGAAGCUAUGCAGAAGGACAUGAGGAUCACCCAUGUCUUUCUGUCUGCGUACAGACAGGA,23.9 nM,115 nM,–,–
AUAAGCUCGUCAGGAUAUACAACAUUGUGUAAGCAGUGUGGUAUGAUCACAUGAGGAUCACCCAUGUAGAAGGGACGAGCUUAU,6.9 nM,44.9 nM,–,–
